An excerpt weighted towards active compounds, which were near 0.58% of everything screened.
TRPML3 ag = agonists of human TRPML3 channel | HEK293 TRPML3-YFP, Fluo-8 calcium fluorescence; 100% = the carbachol control signal | Q8TDD5 | activation, % at 3 µM | 220,000 compounds, 0.29% hits;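 active = activation above its plate's cutoff, the mean activation of the plate's test wells plus 3 SD, cut at about 12% in these data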
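Material: TRPML3-YFP stable HEK293 cells | Dosing: One concentration, 3 µM nominal, 0.3% DMSO | Timing: 125 s total fluorescence read per well | Technique: Fluo-8 calcium dye fluorescence, ex 470-495, em 515-575 nm | Measure: Percent activation from peak-to-basal fluorescence ratio, scaled between DMSO and carbachol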
OXTR agonist = activates the human oxytocin receptor; CHO-OTR cells, Fluo-8 calcium fluorescence; normalized: DMSO 0%, oxytocin 100%; AID 2435; 320,000 compounds, 0.32% hits; activation, % at 3 µM; P30559;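 active = activation above the mean of all tested compounds plus 3 SD, cutoff set per screening run, cut at about 20% in these data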;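 note: peak over basal fluorescence ratio from a 100 s FLIPR kinetic read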
V1R ag counter = V1a receptor agonism, counter-screen for OXTR agonists; CHO-V1R cells, Fluo-8 calcium fluorescence, agonist mode; 0% DMSO, 100% 3 nM vasopressin; activation, % at 3 µM; 320,000 compounds, 0.25% hits; AID 2797;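 active = activation above the mean activation of all tested compounds plus 3 SD, per screening run, cut at about 20% in these data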;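 note: signal is peak over basal fluorescence ratio across a 100 second FLIPR read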
Target sequence (P37288 whole entry, looked up): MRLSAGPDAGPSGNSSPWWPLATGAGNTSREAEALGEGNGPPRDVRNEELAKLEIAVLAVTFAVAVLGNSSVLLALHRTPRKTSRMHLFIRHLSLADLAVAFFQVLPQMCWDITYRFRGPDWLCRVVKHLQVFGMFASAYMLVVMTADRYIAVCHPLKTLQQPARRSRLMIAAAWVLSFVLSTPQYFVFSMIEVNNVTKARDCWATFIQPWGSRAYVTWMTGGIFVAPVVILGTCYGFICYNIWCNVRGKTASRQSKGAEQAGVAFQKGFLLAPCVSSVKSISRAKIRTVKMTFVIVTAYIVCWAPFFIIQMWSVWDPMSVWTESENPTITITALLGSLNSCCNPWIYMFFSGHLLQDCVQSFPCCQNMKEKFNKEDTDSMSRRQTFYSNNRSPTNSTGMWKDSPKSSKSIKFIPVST
TRPN1 ag = agonists of zebrafish TRPN1 channel | HEK293 zebrafish TRPN1-YFP, Fluo-8 calcium fluorescence; 100% = response to 87 µM carbachol | activation, % at 3 µM | 220,000 compounds, 0.18% hits | AID 1424;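 active = activation above its plate's cutoff, the mean activation of test wells on that plate plus 3 SD, cut at about 19% in these data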
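Material: zebrafish TRPN1-YFP in HEK293 cells; Doses: single test compound dose, 3 µM nominal, 0.3% DMSO; Timing: dye loading 1 h at 37 °C, then 30 min room temperature; Technique: intracellular calcium fluorescence with Fluo-8; Benchmarks: high carbachol 87 µM, low DMSO alone.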
OXTR potentiator = potentiators of human oxytocin receptor; 320,000 compounds, 0.061% hits; CHO-OTR cells, Fluo-8 calcium fluorescence, potentiator mode; 0% = oxytocin EC15, 100% = EC100; activation, % at 3 µM; P30559;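 active = activation above that plate's cutoff, the mean activation of tested compounds plus 3 SD, cut at about 6.6% in these data, passing the limit was not always enough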
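test system = CHO-OTR cells, human receptor | compound = single-point 3.0 µM | schedule = 6 min compound pre-incubation at room temperature, 100 s kinetic read | signal = Fluo-8 no-wash calcium dye fluorescence, excitation 470-495 nm, emission 515-575 nm | repeats = single well per compound, singlicate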
TRPN1 counter = activates zebrafish TRPN1, counter-screen for TRPML3 agonists. 310 compounds, 10% hits. shares compounds with TRPML3 ag. HEK293 zebrafish TRPN1-YFP, Fluo-8 calcium fluorescence; scaled: carbachol wells 100%, DMSO wells 0%. AID 1525. activation, % at 3 µM;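 active = mean activation over replicates above a set limit taken from the earlier TRPN1 channel primary screen, cut at about 19% in these data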
TRPML3 ag conf = human TRPML3 agonism, confirmation | 310 compounds, 80% hits | shares compounds with TRPML3 ag | HEK293 TRPML3-YFP, Fluo-8 calcium fluorescence; 100% set by carbachol, 0% by DMSO | activation, % at 3 µM;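 active = activation above a set limit derived from the earlier primary screen, cut at about 12% in these data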
Each line names hits and unclear results; the compound was inactive in the other large screens (follow-up assays come after a bar, where shown).

Cc1ccccc1C1=NC(C(F)(F)F)(C(F)(F)F)c2c(n(C)c(=O)n(C)c2=O)N1	none
CCOc1cc(/C=N/NC(=O)C(N)=O)cc(Br)c1O	none
Cc1ccc(S(=O)(=O)c2c(C)cc(C)nc2Oc2cccc(C(F)(F)F)c2)cc1	TRPML3 ag 14 | TRPN1 counter inactive | TRPML3 ag conf 42
COc1ccc(S(=O)(=O)N2CCCCCC2)cc1C(=O)OCc1c(C)noc1C	TRPML3 ag 30 | TRPN1 counter inactive | TRPML3 ag conf 14
CCOc1ccccc1NC(=O)C1CCN(c2ccc(S(=O)(=O)N3CCCC3)cc2)CC1	TRPML3 ag 20 | TRPN1 counter inactive | TRPML3 ag conf 20
Cc1ccc(S(=O)(=O)Nc2cc(C(F)(F)F)ccc2N2CCOCC2)c(C)c1	TRPML3 ag 48 | TRPN1 counter inactive | TRPML3 ag conf 102
Cc1ccc(S(=O)(=O)c2nc(S(C)(=O)=O)sc2N2CCCC2)cc1	none (no result: TRPML3 ag, TRPN1 ag)
O=C1CN(S(=O)(=O)c2ccc(F)cc2)CC(=O)N1CCc1ccccc1	TRPML3 ag 12 (no result: OXTR agonist, V1R ag counter, OXTR potentiator) | TRPN1 counter inactive | TRPML3 ag conf 23
COc1cc(/C=N/NC(=O)c2ccoc2C)cc(OC)c1OC	none
O=C(Nc1ccc(C(=O)NCCCN2CCCCC2)cc1)C1=CSCCO1	none (no result: TRPML3 ag, TRPN1 ag)
CSc1nsc(SC)c1C(=O)N1CCN(S(=O)(=O)c2ccc(C)cc2)C1C(C)C (stereo not given)	TRPML3 ag 46 | TRPN1 counter inactive | TRPML3 ag conf 26
COC(=O)c1c(-c2ccc(SC)cc2)sc2ccc(OC)cc12	none (no result: TRPML3 ag, TRPN1 ag)
COc1cc(/C=C/C(=O)OCC(=O)Nc2ccc(C)cc2[N+](=O)[O-])ccc1O	none
O=S(=O)(NC1CCCCC1N1CCN(c2ccccc2F)CC1)c1ccc(Cl)cc1 (stereo not given)	none (no result: TRPML3 ag, TRPN1 ag)
O=C(Nc1ccc(NC(=O)c2ccc(Cl)c(S(=O)(=O)N3CCOCC3)c2)cc1)c1ccccc1	none (no result: TRPML3 ag, TRPN1 ag)
O=S(=O)(NC1CCCCC1N1CCOCC1)c1ccc(Cl)cc1 (stereo not given)	TRPML3 ag 129 | TRPN1 counter inactive | TRPML3 ag conf 151
COc1ccc(C(=O)Nc2ccc(S(=O)(=O)N3CCCCC3C)cc2)c(OC)c1OC (stereo not given)	TRPML3 ag 70 | TRPN1 counter inactive | TRPML3 ag conf 83
Cc1ccccc1C(=O)NC1CC2CCCC(C1)N2Cc1ccc(Cl)cc1 (stereo not given)	none (no result: TRPML3 ag, TRPN1 ag)
Cc1ccc(S(=O)(=O)N(C)c2ccc(OCC(=O)Nc3nnc(C4CC4)s3)cc2)cc1	TRPML3 ag 44 (no result: OXTR agonist, V1R ag counter, OXTR potentiator) | TRPN1 counter inactive | TRPML3 ag conf 53
COc1ccc(CCNC(=O)COc2ccc(N(C)S(=O)(=O)c3ccc(Cl)cc3)cc2)cc1	TRPML3 ag 44 (no result: OXTR agonist, V1R ag counter, OXTR potentiator) | TRPN1 counter inactive | TRPML3 ag conf 41
CC12CCC(C(=O)N(CSC(=S)N/N=C\c3ccccc3)C1=O)C2(C)C (stereo not given)	TRPML3 ag 43 | TRPN1 counter inactive | TRPML3 ag conf inactive
COc1cccc(-c2nc3ccc(C(=O)N4CCCC(O)C4)cc3o2)c1 (stereo not given)	none (no result: TRPML3 ag, TRPN1 ag)
Cc1cc(S(=O)(=O)N2CCCCCC2)c(Cl)cc1Cl	TRPML3 ag 26 | TRPN1 counter inactive | TRPML3 ag conf 27
Cc1cccc(OCC(=O)NNC(=O)CCN2CCN(c3ccccc3)CC2)c1C	none (no result: TRPML3 ag, TRPN1 ag)
Cc1ccc(S(=O)(=O)N2CC3CCCC2C3)cc1 (stereo not given)	TRPML3 ag 33 | TRPN1 counter inactive | TRPML3 ag conf 39
Cc1cc(N2C(=O)C3C4c5ccccc5C(c5ccccc54)C3C2=O)no1 (stereo not given)	TRPML3 ag 13 | TRPN1 counter inactive | TRPML3 ag conf inactive
CN(C)CCCN(Cc1ccccc1)C(=S)Nc1ccc(SC(F)F)cc1	none
CCn1c(=O)cc(OCC(=O)Nc2ccc(OC)c(OC)c2)c2ccccc21	TRPML3 ag 23 | TRPN1 counter inactive | TRPML3 ag conf 23
CC(c1ccccc1)C1CC(=O)N(C2CCCCC2)C1=O (stereo not given)	TRPML3 ag 27 | TRPN1 counter inactive | TRPML3 ag conf 25
COc1ccc(CCNC(=O)CSc2n[nH]c(N)n2)cc1	none (no result: TRPML3 ag, TRPN1 ag)
CC(C)CCSc1nc2ccccc2[nH]1	none
N=C1SCC(=O)N1c1ncc(Cc2cccc(Cl)c2)s1	TRPML3 ag 45 (no result: OXTR agonist, V1R ag counter, OXTR potentiator) | TRPN1 counter inactive | TRPML3 ag conf 26
CCOc1ccc(-n2cnnn2)cc1S(=O)(=O)Nc1c(C)cccc1C	TRPML3 ag 18 | TRPN1 counter inactive | TRPML3 ag conf inactive
CCOC(=O)/C(C#N)=C/C=C1\C=Cc2ccccc2N1CC	none
CC(C)CNC(=O)N[C@@H](CC(C)C)C(=O)O	none
S=C(NC1CCCCC1)N1CCOCCOCCN(C(=S)NC2CCCCC2)CCOCC1	TRPML3 ag 18 | TRPN1 counter inactive | TRPML3 ag conf 33
Cc1ccnc(OC(C(=O)O)C(OCCc2ccccc2)(c2ccccc2)c2ccccc2)n1 (stereo not given)	none (no result: TRPML3 ag, TRPN1 ag)
Cc1ccc(CNc2ccc3c(c2)ncn3C(C)C)cc1	TRPML3 ag 36 | TRPN1 counter 36 | TRPML3 ag conf 29
CN(C1CCCCC1)S(=O)(=O)c1cccc(C#N)c1	TRPML3 ag 63 | TRPN1 counter inactive | TRPML3 ag conf 44
COC(=O)c1ccccc1OC(=O)c1cccnc1	none
CC(=O)Nc1ccccc1OCC(=O)c1cc(C)n(Cc2cccs2)c1C	TRPML3 ag 28 | TRPN1 counter 27 | TRPML3 ag conf 34
Cc1cc(C)c(N2CCN(S(=O)(=O)N3CCCCCC3)CC2)c(C)c1	TRPML3 ag 67 | TRPN1 counter 45 | TRPML3 ag conf 165
COc1cc(/C=C2\SC(=S)N(Nc3ncc(C(F)(F)F)cc3Cl)C2=O)ccc1O	TRPML3 ag 13, OXTR agonist 24, V1R ag counter 39 | TRPN1 counter 29 | TRPML3 ag conf 15
Cc1c[n+]([O-])n(-c2ccc(C(=O)O)cc2)n1	none
CCCCN(C(=O)c1cccc(S(=O)(=O)N2CCCCC2)c1)C1CCS(=O)(=O)C1 (stereo not given)	none (no result: TRPML3 ag, TRPN1 ag)
CC12CCC(C(=O)N(CSC(=S)N/N=C\c3ccccc3Cl)C1=O)C2(C)C (stereo not given)	TRPML3 ag 38 | TRPN1 counter inactive | TRPML3 ag conf inactive
CCOc1c(S(=O)(=O)N2CCCC2)ccc(Cl)c1Cl	TRPML3 ag 19 | TRPN1 counter inactive | TRPML3 ag conf 41
